One molecule from ChEMBL document CHEMBL1123436, “Comparative toxicities and analgesic activities of three monomethylated analogues of acetaminophen” (J Med Chem, 1986) can be followed below.

One may read the ED50 as the dose at which the effect has come halfway, by size or by number of responders. The low end stands for an effect at a small dose, the high end for a need for a large dose.

The structures appear in SMILES notation.

The species named for test [1] is Mus musculus. Nature of the test: Analgesic activity determined in mice using the Bradykinin-induced Writhing test. Type of test: functional. The essentials:
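Male CD1 mice (15–20 g), test drug given orally 15 min before bradykinin ip (4 μg in 0.2 mL sterile water), then a second bradykinin injection (0.2 μg/0.1 mL) 15 min later. Writhing was scored over the next 10 min, with control groups of 10 mice. ED50 was derived by log-probit analysis from at least five doses, with 95% limits.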

Test [2] concerns Mus musculus. Nature of the test: (§1) Hepatotoxicity in Swiss-Webster Mice Caused by compound at 400 mg/kg (i.p.) dose. It counts as functional. Particulars: route intraperitoneal. The essentials: (§2)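 Male Swiss-Webster mice (20 g), groups of 10, were given a single ip dose of drug in saline with no pretreatment. Survivors were decapitated at 24 h and counted. Plasma ALT was measured, and liver sections (formalin-fixed, paraffin, H&E) were scored for necrosis severity in survivors. Values are means ± SE.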

Test [3] has as its system Mus musculus. Nature of the test: (§3) Hepatotoxicity in Swiss-Webster Mice Caused by compound at 750 mg/kg (i.p.) dose. It counts as functional. The note with it: route intraperitoneal. The essentials: as §2
In test [4] the test system is Mus musculus. The test is described as §1. It counts as functional, organism-based. Details: dose 400 mg/kg. The essentials:
as §2

Test [5] concerns Mus musculus. Described as §3. Type of test: functional, organism-based. Details: dose 750 mg/kg. Summed up: as §2
Test [6] deals with Mus musculus. Nature of the test: Hepatotoxicity in Swiss-Webster Mice Caused by compound at 400 mg/kg (i.p.) dose; 9/10. Type of test: functional. The note with it: route intraperitoneal. Summed up:
as §2

Test [7] is described as follows: (§4) Hepatotoxicity in Swiss-Webster Mice Caused by compound at 400 mg/kg (i.p.) (phenobarbital pretreated animals)dose. It counts as functional, Mus musculus. Particulars: route intraperitoneal. The essentials:
(§5)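 Male Swiss-Webster mice (20 g), groups of 10. Sodium phenobarbital (80 mg/kg ip) was given 72, 60, 48 and 24 h before drug, then drug ip in saline. At 24 h: survivors counted, plasma ALT measured, and H&E liver sections scored for necrosis in survivors. Values are means ± SE.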

Test [8] has as its system Mus musculus. The test is described as §4. Type of test: functional, organism-based. Also on record: dose 400 mg/kg. Summed up: as §5
The nature of test [9]: (§6) Hepatotoxicity in Swiss-Webster Mice Caused by compound at 400 mg/kg (i.p.) (cobaltous chloride pretreated animals)dose. Type of test: functional, Mus musculus. The note with it: route intraperitoneal. Summed up:
(§7)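 Male Swiss-Webster mice (20 g), groups of 10. Cobaltous chloride (30 mg/kg ip) was given 48, 36, 24 and 12 h before drug, then drug ip in saline. At 24 h: survivors counted, plasma ALT measured, and H&E liver sections scored for necrosis in survivors. Values are means ± SE.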

For test [10], the system named is Mus musculus. Nature of the test: Hepatotoxicity in Swiss-Webster Mice Caused by compound at 750 mg/kg (i.p.) dose; 4/10. Type of test: functional. Particulars: route intraperitoneal. The essentials:
as §2

For test [11], the system named is Mus musculus. Nature of the test: Hepatotoxicity in Swiss-Webster Mice Caused by compound at 1000 mg/kg (i.p.) (pipernonyl butoxide pretreated animals)dose. Type of test: functional, organism-based. Details: dose 1000 mg/kg. The essentials:
(§8)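 Male Swiss-Webster mice (20 g), groups of 10. Piperonyl butoxide (neat, single 1360 mg/kg ip dose) was given 30 min before drug, then drug ip in saline. At 24 h: survivors counted, plasma ALT measured, and H&E liver sections scored for necrosis in survivors. Values are means ± SE.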

Test [12] deals with Mus musculus. Nature of the test: Hepatotoxicity in Swiss-Webster Mice Caused by compound at 400 mg/kg (i.p.) (pipernonyl butoxide pretreated animals)dose; 9/10. Particulars: route intraperitoneal. Type of test: functional. The essentials: as §8
In test [13] the test system is Mus musculus. Described as §6. Details: dose 400 mg/kg. It counts as functional, organism-based. The essentials: as §7
Test [14] is described as follows: Hepatotoxicity in Swiss-Webster Mice Caused by compound at 400 mg/kg (i.p.) (cobaltous chloride pretreated animals)dose; 8/10. The note with it: route intraperitoneal. Type of test: functional, Mus musculus. The essentials:
as §7

A short description of test [15]: Hepatotoxicity in Swiss-Webster Mice Caused by compound at 400 mg/kg (i.p.) (phenobarbital pretreated animals)dose; 4/10. It counts as functional, Mus musculus. Particulars: route intraperitoneal. Summed up:
as §5

Test [16] concerns Mus musculus. Nature of the test: Hepatotoxicity in Swiss-Webster Mice Caused by compound at 400 mg/kg (i.p.) (pipernonyl butoxide pretreated animals)dose. It counts as functional. Particulars: route intraperitoneal. Summed up:
as §8

`CC(=O)Nc1ccc(O)c(C)c1` registered an ED50 in the test listed under Mus musculus [1] of 94.6 mg/kg. Besides, the “Hepatic necrosis in survivors” value with Mus musculus [2] was determined as 1; with Mus musculus [3], 2.75; in test [7], 3.5; in [9], 0.56; in the test on Mus musculus [16], 0. Moreover, the Plasma ALT at 24 h in the test on Mus musculus [4] worked out at 1080 mU ml-1; with Mus musculus [5], 3250 mU ml-1; in the test on Mus musculus [8], 5130 mU ml-1; in the test on Mus musculus [11], 83 mU ml-1; in the test on Mus musculus [13], 345 mU ml-1. For the same molecule, the “Survivors at 24 h” value in the test with Mus musculus [6] was found to be 9; in the test with Mus musculus [10], 4; in the test on Mus musculus [12], 9; in [14] it was 8; in test [15], 4.
